Shown are actives, neighbours in structure and some others; about 2.2% of the full set was active somewhere.
bCat nuc transl – modulators of beta-catenin nuclear translocation. HeLa beta-catenin nuclear translocation, immunofluorescence imaging. nuclear translocation activity, % at 5 µM. 190,000 compounds, 0.3% hits. AID 1665;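 active = nuclear translocation activity above 50% at 5 µM, with a well cell count of 50 or more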;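 note: per-cell ratio of nuclear to cytoplasmic median beta-catenin stain intensity; plate controls were DMSO negative control for no effect and GSK-3 inhibitor IX positive control for full effect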
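Test system: HeLa cells, endogenous beta-catenin; Compound: single 5 µM dose plus 0.02–20 µM confirmation series; Times: compound exposure 24 h at 37°C; Signal: fluorescence imaging of beta-catenin antibody stain plus DAPI; Read-out: % activation, nuclear-to-cytoplasmic median beta-catenin signal ratio per cell.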
Ba/F3 V617F tox – lowers viability of Ba/F3 cells expressing EpoR and JAK2V617F; ATP luminescence; inhibition, % at 5.6 µM; 220,000 compounds, 1.1% hits;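 active = inhibition above the campaign mean plus 3 SD over all tested compounds, cut at about 24% in these data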;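 note: cytokine-independent growth of Ba/F3 cells driven by EpoR plus mutant JAK2; 0% = DMSO-treated cells and 100% = JAK inhibitor I control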
MT stabilize HCS – stabilizes microtubules in HeLa cells; HeLa tubulin immunostaining HCS, 24 h; share of cells brighter than vehicle mean+2SD; % tubulin-high responders, % at 10 µM; 200,000 compounds, 0.83% hits; AID 2205;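 active = plate Z-score above 3 for both tubulin-high and condensed-nucleus cell shares, with cell loss under 80%, at 10 µM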;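 note: anti alpha tubulin signal scored within the nucleus-defined area of each cell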
IEC-6 cytotox – IEC-6 cytotoxicity, counter-screen for KLF5 inhibitors; inhibition, % at 5 µM; luminescence viability; AID 1825; 290,000 compounds, 0.78% hits; in the data active = inhibition above about 22%;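 note: 0% = plate median of test compound wells and 100% = cytotoxic reference compound wells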
BaF3 parental – reduces parental Ba/F3 cell viability, JAK2V617F counter-screen | inhibition, % at 5.6 µM | AID 1486 | CellTiter-Glo ATP luminescence | 220,000 compounds, 1.1% hits;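 active = inhibition above a per-campaign cutoff, the mean inhibition of all tested compounds plus 3 SD, cut at about 27% in these data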;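 note: 0% = DMSO wells and 100% = JAK Inhibitor I control wells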
APP transl inh – APP translation inhibition; SH-SY5Y APP 5'UTR-luciferase reporter, luminescence; 190,000 compounds, 0.82% hits; AID 1285; inhibition, % at 2 µM;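 active = inhibition above a set limit, derived from the sample mean plus 3 SD, cut at about 45% in these data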
Numbers without * were called inactive; . = not tested or not shown.

SMILES	bCat nuc transl	Ba/F3 V617F tox	MT stabilize HCS	IEC-6 cytotox	BaF3 parental	APP transl inh
Cc1ccc(S(=O)(=O)Nc2cc3c(cc2C#N)OCO3)cc1C(N)=O	.	.	.	2	.	.
Cc1cc(=O)[nH]c(SCC(=O)Nc2ccccc2C#N)c1C#N	0	1	44*	3	5	2
C=CCOc1ccc(C2/C(=C(\O)c3ccc4c(c3)CC(C)O4)C(=O)C(=O)N2CCN2CCOCC2)cc1OCC (centres undefined)	.	.	.	-2	.	.
CCc1cc(C(=O)N2CCCC(CCC(=O)N3CCN(c4ccccn4)CC3)C2)no1 (centres undefined)	0	4	2	9	1	11
C=CC[n+]1c(/C=C2\C=Cc3cc(C)ccc3N2CC)ccc2ccccc21	-2	100*	12	41*	80*	20
OC(COc1ccccc1)CN1CCCCCC1 (centres undefined)	0	0	2	11	81*	-13
COc1cc(NC(=O)CCCNC(=O)Cn2cnc3sc(C)c(C)c3c2=O)cc(OC)c1OC	.	.	.	0	.	.
COc1ccc(C(=O)/C=C/C(=O)N(CC(=O)NC2CCCCC2)Cc2ccccc2OC)c(O)c1	2	-3	3	-4	3	75*
CCOC(=O)c1c(C)[nH]c(C)c1S(=O)(=O)NCCN1CCN(c2ccccc2F)CC1	.	.	.	-1	.	.
O=C(Nc1nc(-c2ccccn2)cs1)c1cccc(-n2cnnn2)c1	3	53*	.	16	63*	.
COc1ccc(Nc2oc(-c3ccc(Cl)cc3)nc2C#N)cc1	63*	3	39*	3	1	-14
CCOc1ccccc1NC(=O)CN1CCC(NC(=O)Nc2ccccc2)CC1	.	.	.	-3	.	.
CCn1cc(C(=O)N[C@H](C(=O)NCCN2CCOCC2)C(C)C)c(=O)c2cc3c(cc21)OCO3	.	.	.	3	.	.
CCC(C)[C@H]1COCCS(=O)(=O)N1Cc1ccc(Cl)cc1Cl (some centres undefined)	.	.	.	2	.	.
CCCCC(=O)NC(c1ccco1)c1cc(Cl)c2cccnc2c1O (centres undefined)	2	3	2	-4	7	46*
CCn1c2ccccc2c2cc(/C=N/NC(=O)c3ccc(O)cc3)ccc21	52*	1	17*	7	5	2
CCCCCN(C(=O)NC(=O)NC(C)CC)S(C)(=O)=O (centres undefined)	4	4	3	0	89*	3
COc1ccc(CC(=O)N2CCc3cc(OC)c(OC)cc3C2C)c(OC)c1 (centres undefined)	.	.	.	-4	.	.
Cc1nc(NC2=NCN(CC3CCCO3)CN2)nc2ccccc12 (centres undefined)	.	38*	5	3	34*	4
CCCn1c(SCC(=O)NC2CCCC(C)C2C)n[nH]c1=O (centres undefined)	.	2	2	-4	8	-9
Nc1c(Cl)ncnc1N/N=C/c1ccc2ccccc2n1	-1	-1	3	8	5	66*
O=C(COC(=O)/C=C/c1ccccc1)Nc1cc(C(F)(F)F)ccc1N1CCOCC1	2	-1	3	-1	2	-12
CCOC(=O)c1ccc(NC(=O)Cn2nnc3ccccc32)cc1	-9	-3	3	-2	59*	-71
CC(C)(C)Nc1nc(C(N)=O)nc(N2CCOCC2)n1	.	-1	4	9	1	60*
Cc1ccc(Nc2ncc(C(=O)NCCCN3CCN(C)CC3)c3ccccc23)cc1Cl	-1	65*	4	13	64*	10
SMILES	bCat nuc transl	Ba/F3 V617F tox	MT stabilize HCS	IEC-6 cytotox	BaF3 parental	APP transl inh
CC1Cc2ccccc2N1c1ncnc(N)c1[N+](=O)[O-] (centres undefined)	2	-4	8	-1	-7	48*
O=C(/C=C/c1ccccc1)c1ccc2c(c1)OCCCCO2	0	0	2	1	0	-147
Cc1ccc(NC(=O)NN2CCN(C)CC2)cc1C	.	.	.	3	.	.
CCc1nc(Nc2ccncc2)c2oc3ccccc3c2n1	8	15	8	0	29*	-27
O=C(Nc1ccc(N2CCOCC2)cc1)C1(c2ccc(Cl)cc2)CCC1	0	-2	9.9*	-5	3	-11
CC[N+](C)(CC)CC(=O)OCC1C(C)C=C(C)CC1C (centres undefined)	0	27*	.	2	34*	.
COc1cccc(C2CC(=O)Nc3cc4c(cc32)CCC4)c1 (centres undefined)	2	38*	17*	46*	45*	57*
Cc1sc2nc(SCc3ccccc3)n(Cc3ccco3)c(=O)c2c1C	0	-4	3	1	0	-8
CC(C)(C)C(=O)NC(=S)Nc1cccc(C(=O)O)c1	2	1	3	-4	10	-86
Cc1ccc(Oc2ccc(S(=O)(=O)N3CCOCC3)cc2C(N)=O)c(-n2nc3ccccc3n2)c1	0	-2	27*	2	1	46*
COCc1nc2ccccc2n1CCc1ccccc1	.	.	.	-1	.	.
COc1ccc(N(C(=O)CCl)C(C(=O)NCCc2ccccc2)c2cccs2)cc1 (centres undefined)	2	102*	13	41*	30*	16
CC(C)(C)C1C/C(=C/c2ccccn2)C(=O)/C(=C/c2ccccn2)C1 (centres undefined)	.	0	52	4	-5	95*
O=C(CCc1ccccc1)Nc1ccccc1F	-16	-3	1	-2	0	.
CCOC(=O)N1CCN(C(=O)CN(c2ccc(Oc3ccccc3)cc2)S(C)(=O)=O)CC1	0	-2	2	-5	34*	22
Nc1nc(-c2ccc3c(c2)CCCC3)c(CC(=O)O)s1	.	.	.	3	.	.
Cc1ccnc(Nc2nc(-c3ccc(O)cc3)cs2)c1	.	.	.	-2	.	.
O=C(CNCc1ccccn1)Nc1ccc([N+](=O)[O-])cc1C(=O)Nc1ccccc1F	.	.	.	6	.	.
Cc1ccc(C(C)NC(=S)NC2CCCCC2)c(C)c1 (centres undefined)	.	.	.	-12	.	.
Cc1c(C(C)C)c(=O)n(-c2ccc(S(=O)(=O)N3CCOCC3)cc2)n1C	-1	-1	2	3	11	12
CC#CC[N+](C)(C)CCCCCCCCCCCC	10	101*	8	24*	81*	-13
Cn1nc(C(C)(C)C)cc1C(=O)NCc1cc(F)cc2c1OCOC2	1	44*	.	9	57*	.
CC(=O)Nc1ccc(S(=O)(=O)N2CCN=C2SCc2ccc([N+](=O)[O-])cc2)cc1	.	.	.	9	.	.
CCCOC(=O)c1cc(=O)[nH]c2ccccc12	7	2	2	3	97*	-11
Nc1ccccc1C#Cc1ccccc1	.	14	3	0	35*	-119
CCN(CC)c1ccc(/C=N/NC(=O)c2cccc(S(=O)(=O)Nc3ccccc3OC)c2)c(O)c1	.	10	5	31*	4	70*
N=C1/C(=C\c2ccc(-c3cc(Cl)cc(Cl)c3)o2)C(=O)N=C2SC=C(c3ccccc3)N12	-1	1	7	-1	7	-10
